Experimental data of several laboratories.
Each line is one published result; the experiments were not run side by side.
Target: Dual specificity tyrosine-phosphorylation-regulated kinase 2 (DYRK2, Homo sapiens, UniProt Q92630)
Technique: competition with immobilised ligand
Sequence (Q92630 1-601, as in one of the studies): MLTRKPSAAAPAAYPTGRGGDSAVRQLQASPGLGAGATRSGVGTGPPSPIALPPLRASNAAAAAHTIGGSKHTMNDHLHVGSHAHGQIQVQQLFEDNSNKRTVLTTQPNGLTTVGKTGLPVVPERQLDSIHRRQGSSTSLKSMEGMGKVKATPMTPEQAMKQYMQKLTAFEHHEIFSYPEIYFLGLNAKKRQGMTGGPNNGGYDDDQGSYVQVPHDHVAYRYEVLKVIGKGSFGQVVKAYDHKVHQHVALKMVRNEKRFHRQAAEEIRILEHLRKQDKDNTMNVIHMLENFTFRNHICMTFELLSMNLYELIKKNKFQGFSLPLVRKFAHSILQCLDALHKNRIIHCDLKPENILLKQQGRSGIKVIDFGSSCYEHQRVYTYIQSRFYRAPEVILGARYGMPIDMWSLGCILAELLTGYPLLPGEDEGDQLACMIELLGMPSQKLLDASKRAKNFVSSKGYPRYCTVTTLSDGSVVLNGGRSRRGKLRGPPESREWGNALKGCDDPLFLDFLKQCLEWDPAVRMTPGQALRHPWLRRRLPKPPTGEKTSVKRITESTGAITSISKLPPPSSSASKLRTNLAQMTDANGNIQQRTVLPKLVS

`O=C(NCCCN1CCOCC1)c1ccc(Nc2nccc(-c3cc4ccccc4s3)n2)cc1` gave a remaining binding of 16% (binding; 1 µM).
`O=C(Nc1c[nH]nc1C(=O)NC1CCNCC1)c1cc(F)cc(F)c1` has a remaining binding of 4.8% (binding; 1 µM).
The remaining binding of `O=C(c1ccc(Nc2nccc(-c3cc4ccccc4s3)n2)cc1)N1CCC(N2CCCC2)CC1` is reported as 3.9% (binding; 1 µM).
For `CN(C(=O)c1ccccc1)c1cc(N(C)c2ccc3c(c2)CCc2ccc(C(=O)NCCN4CCOCC4)cc2C3=O)ccc1F`, the remaining binding was 82% (cell-free assay; 1 µM).
For `COc1cnc(Nc2cccc(S(N)(=O)=O)c2)nc1N1CCN(c2ccccc2)C(=O)C1`, the remaining binding was 56% (binding; 1 µM).
`COc1cc(-c2cn(C3CCc4ccccc4N(CC(F)(F)F)C3=O)nn2)ccc1-n1ccc(C)n1` (centres unmarked) has a remaining binding of 94% (cell-free assay; 1 µM).
`COc1ncc2cc3ccccc3nc2c1C#N` has a remaining binding of 85% (cell-free assay; 5 µM).
`C[C@@H](c1ccc(-n2cnc3c(N)ncnc32)cc1)N1CCc2nn(C)c(Cc3ccccc3)c2C1=O` has a remaining binding of 79% (binding; 0.1 µM).
With `Nc1ncc2c(n1)-c1c([nH]c3ccc(C#CC4CC4)cc13)CCCC2` the remaining binding was 100% (binding; 1 µM).
With `CNC(=O)[C@@H]1CC[C@@H](n2c(-c3ccc4cnccc4c3)nc3ccc(C(=O)NCc4cccc(C(N)=O)c4)cc32)C1` the remaining binding was 86% (binding; 1 µM).
With `O=C(Nc1ccc(Oc2ccc(F)cc2)cc1)N1CCc2ncccc2[C@H]1c1ccc(F)cc1` the remaining binding was 84% (cell-free assay; 1 µM).
With `FC(F)(F)Oc1cccc(-c2cnc3ccc(-c4ccncc4)nn23)c1` the remaining binding was 5% (cell-free assay; 5 µM).
The remaining binding of `O=C(c1ccc(Nc2ncc(Cl)c(-c3cc4ccccc4s3)n2)cc1)N1CCC(N2CCCC2)CC1` is reported as 3.1% (binding; 1 µM).
For `CO[C@@H](C)c1c(Nc2ccc([C@H](N(C)C(=O)C3CCS(=O)(=O)CC3)C(F)(F)F)cc2)cnc2cc(Cl)nn12`, the remaining binding was 89% (cell-free assay; 1 µM).
